Laboratory results as given in ChEMBL document CHEMBL4393735, “Molecular modelling, synthesis, and biological evaluations of a 3,5-disubstituted isoxazole fatty acid analogue as a PPARα-selective agonist” (Bioorg Med Chem, 2019).
Active and inactive are the calls of the source.

What was measured:
COS-1 [1] = assay: Cytotoxicity against African green monkey COS1 cells assessed as reduction in cell viability at 10^-4 M by LDH release assay; type: cell-based; conditions: chlorocebus aethiops, cos-1, 100 µM
Outline: (§1)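 COS-1 cells were treated across the same concentration series as the GAL4 dose-response runs. Cytotoxicity was measured as LDH released into medium (absorbance 492/750 nm) and by XTT viability assay (absorbance 450/690 nm). Results expressed relative to control.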

COS-1 [2] = assay: Cytotoxicity against African green monkey COS1 cells assessed as reduction in cell viability at 10^-3 M by XTT based assay relative to control; conditions: chlorocebus aethiops, cos-1, 1000 µM; outline: as §1
[3] = target: T1, Peroxisome proliferator-activated receptor alpha (Homo sapiens, UniProt Q07869); assay: Agonist activity at full length human FLAG-tagged GAL4-DBD fused PPARalpha LBD (168 to 468 residues) expressed in COS1 cells measured after 18 hrs by dual luciferase reporter gene assay; type: cell-based
T1 sequence (Q07869 whole entry): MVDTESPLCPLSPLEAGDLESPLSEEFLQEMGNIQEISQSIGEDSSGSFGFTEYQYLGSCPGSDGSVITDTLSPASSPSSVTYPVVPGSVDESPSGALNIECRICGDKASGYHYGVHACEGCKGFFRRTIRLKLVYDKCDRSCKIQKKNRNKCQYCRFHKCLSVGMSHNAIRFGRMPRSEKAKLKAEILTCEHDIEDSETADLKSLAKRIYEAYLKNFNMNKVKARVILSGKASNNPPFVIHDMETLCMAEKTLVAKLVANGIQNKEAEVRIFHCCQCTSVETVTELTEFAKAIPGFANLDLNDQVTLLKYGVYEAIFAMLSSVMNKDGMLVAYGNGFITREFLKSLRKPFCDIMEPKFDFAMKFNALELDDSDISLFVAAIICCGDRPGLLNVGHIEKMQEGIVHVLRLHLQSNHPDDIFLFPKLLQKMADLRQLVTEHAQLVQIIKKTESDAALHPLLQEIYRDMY
Outline: (§2)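 Dose-response in COS-1 cells transfected with GAL4-DBD–human PPARα or PPARγ LBD, a 5×UAS-SV40 firefly reporter and pRL-CMV. Cells were treated with increasing concentrations in 0.1% DMSO (final) 6 h post-transfection, then for 18 h. Firefly/Renilla ratio, normalized to GAL4-only activity. EC50 was taken from a sigmoidal dose-response fit. At least three independent transfections in quadruplicate.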

[4] = target: T2, Peroxisome proliferator-activated receptor gamma (Homo sapiens, UniProt P37231); assay: Agonist activity at full length human FLAG-tagged GAL4-DBD fused PPARgamma LBD (205 to 505 residues) expressed in COS1 cells measured after 18 hrs by dual luciferase reporter gene assay; type: cell-based; outline: as §2
T2 sequence (P37231 whole entry): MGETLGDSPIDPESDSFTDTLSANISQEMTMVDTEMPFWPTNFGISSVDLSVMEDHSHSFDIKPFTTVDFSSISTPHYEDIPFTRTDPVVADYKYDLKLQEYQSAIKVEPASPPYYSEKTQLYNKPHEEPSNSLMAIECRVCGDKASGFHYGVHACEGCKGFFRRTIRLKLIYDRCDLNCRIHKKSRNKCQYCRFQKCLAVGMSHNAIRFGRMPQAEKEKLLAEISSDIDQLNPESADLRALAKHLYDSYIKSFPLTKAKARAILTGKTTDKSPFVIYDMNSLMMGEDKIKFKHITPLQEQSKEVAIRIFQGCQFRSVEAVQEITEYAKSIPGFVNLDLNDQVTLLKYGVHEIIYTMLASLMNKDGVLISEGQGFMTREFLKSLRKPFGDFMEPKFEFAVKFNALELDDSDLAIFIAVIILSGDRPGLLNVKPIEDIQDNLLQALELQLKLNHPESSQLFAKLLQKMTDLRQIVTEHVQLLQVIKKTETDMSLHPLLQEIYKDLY

[5] = target: T3, Peroxisome proliferator-activated receptor alpha (Homo sapiens) (UniProt Q07869); assay: Agonist activity at PPARalpha in human Huh7 cells assessed as SCD1 mRNA expression at 50 uM measured after 18 hrs by qRT-PCR analysis; type: cell-based
T3 sequence (whole entry): T1 sequence (Q07869 whole entry)
Outline: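 Treatment for 18 h at 50 μM (or 1 μM for the 1 μM agents), DMSO vehicle. Harvested for qPCR. mRNA normalized to TBP by the comparative threshold method, expressed relative to DMSO control. Two biological replicates run in duplicate, mean ± SEM. Primary hepatocytes came from male C57BL/6N mice aged 7–8 weeks, isolated by portal-vein perfusion and digestion, seeded on collagen I and used on day 2. HuH-7 cells were kept in DMEM with 10% FBS and ITS.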

SGBS [6] = assay: Upregulation of CD36 gene expression in human preadipocyte derived from Simpson-Golabi-Behmel syndrome (SGBS) patient at 25 uM measured for 12 days by qRT-PCR analysis; type: functional, cell-based
Outline: (§3)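 SGBS cells were differentiated with serum-free induction medium containing 25 μM test agent, 2 μM rosiglitazone or 0.1% DMSO from day 0. IBMX and dexamethasone were removed on day 4 and medium was renewed on day 8. RNA was taken on days 0, 4, 8 and 12 for qPCR, normalized to TBP and to day 0. At least three biological replicates in duplicate, two-way ANOVA with Bonferroni.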

SGBS [7] = assay: Upregulation of ADIPOQ gene expression in human preadipocyte derived from Simpson-Golabi-Behmel syndrome (SGBS) patient at 25 uM measured for 12 days by qRT-PCR analysis; type: functional, cell-based; outline: as §3
SGBS [8] = assay: Upregulation of ANGPTL4 gene expression in human preadipocyte derived from Simpson-Golabi-Behmel syndrome (SGBS) patient at 25 uM measured for 12 days by qRT-PCR analysis; type: functional, cell-based; outline: as §3
SGBS [9] = assay: Induction of adipocyte differentiation in human preadipocyte derived from Simpson-Golabi-Behmel syndrome (SGBS) patient assessed as lipid accumulation at 25 uM measured for 12 days by Oil red O staining based microscopic analysis; type: functional, cell-based
Outline: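 Differentiation of SGBS preadipocytes was started in serum-free medium with transferrin, insulin, T3, hydrocortisol, IBMX and dexamethasone, plus 25 μM test agent, 2 μM rosiglitazone or 0.1% DMSO. On day 4 medium was switched to lack IBMX and dexamethasone, and it was renewed on day 8. Cells were fixed with 4% PFA and stained with 0.3% Oil Red O on days 0, 4, 8 and 12, then photographed.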

- EC50 [3]: 47 µM
- EC50 [4]: 2 mM
- Activity [5]: inactive
Compound: CCCCCCCc1cc(CCCCCC(=O)O)no1
- Activity (COS-1 [1]): Toxic
- Activity (COS-1 [2]): 40%
- Activity (SGBS [6]): Active
- Activity (SGBS [7]): Active
- Activity (SGBS [8]): Active
- Activity (SGBS [9]): Active
